Compounds with a hit are over-represented: about 3.6% of the library has one in this group of screens.
SKKanGAS inh: inhibitors of SKKanGAS S. pyogenes growth in kanamycin (SK-promoter or general growth effect); BacTiter-Glo, 6 h; inhibition, % at 7.5 µM; hit rate 1.3% among 300,000;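 active means mean replicate score, as percent of positive control median, at least 50; inconclusive means mean below 50 but one replicate at or above 50; inactive means mean and every replicate below 50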;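 further: strain carries kanamycin resistance gene driven by streptokinase promoter and grows in 40 µg/ml kanamycin; loss of luminescence reflects streptokinase promoter inhibition or plain growth inhibition; 0% = median of DMSO wells and 100% = positive control at its reference dose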
CSC inhib: cancer stem cell inhibition | AID 2717 | cancer stem cell-like cells viability, luminescence | hit rate 1.1% among 300,000 | inhibition, % at 7.5 µM; in the data active means inhibition above about 75%; inconclusive means no clear call, values can overlap the other calls; tested in HMLE shEcad cells
HIF act: HIF pathway transcriptional activation. U2OS HRE-luciferase reporter, luminescence; normalized: DMSO 0%, desferrioxamine 100%. activation, % at 7.5 µM (by protocol). hit rate 0.32% among 300,000. AID 1910;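 active means mean activation of at least 10% of the iron chelator positive control signal, with at least half of replicates also reaching 10%; inconclusive means mean and replicate majority disagree about reaching 10%; inactive means mean and most replicates under 10%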
Beta cell apopt: beta cell apoptosis inhibition | INS-1E cytokine-induced death, ATP luminescence, 48 h; percent of positive-control rescue, neutral wells zero | protection from apoptosis, % (concentration not given with the values) | AID 435005 | hit rate 0.8% among 300,000;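 active means Every replicate reaches about 75%, or at least half do and their mean reaches it too, limit read from the data; inconclusive means At least half of replicates reach the limit but their mean does not; inactive means Under half of replicates reach the limit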;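 further: 0% = cytokine-treated negative control wells and 100% = positive control rescue; higher means more ATP so stronger rescue from cytokine killing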
T cruzi repl: blocks replication of Trypanosoma cruzi; T. cruzi beta-gal in NIH3T3, luminescence, 90 h; inhibition, % (test concentration not listed); hit rate 1.4% among 300,000;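 active means mean inhibition across valid replicates above about 55%, limit read from the data; inconclusive means mean below that limit but half or more replicates reach it; inactive means mean below it, under half of replicates reach it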;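 further: signal also drops with host cell toxicity which is not excluded here; 0% = plate median of DMSO wells and 100% = zero luminescence signal; higher percent means less beta-gal luminescence so fewer parasites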
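System – NIH/3T3 host cells with β-galactosidase reporter T. cruzi · Doses – single 50 nL compound addition per well in DMSO · Reagent – 5000 T. cruzi trypomastigotes/well · Medium – Low-serum DMEM with 2% FBS · Timing – ≥90 h infection period, 3 h prior cell attachment · Evaluation – parasite load inhibition, % · Technique – GalScreen luminescence, 60 min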
PfHsp90 set2: inhibits growth of yeast expressing Plasmodium falciparum Hsp90. S. cerevisiae expressing PfHsp90, BacTiter-Glo ATP, 48 h; yeast lacking PDR1 and PDR3 efflux regulators. inhibition, % at 9.4 µM. hit rate 0.32% among 310,000. AID 504621;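 active means every replicate shows inhibition above about 80%, whatever the replicate mean, limit read from the data; inconclusive means mean inhibition reaches the set limit but some replicate falls short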;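 further: 0% = DMSO neutral controls and 100% = 20 µM radicicol positive controls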
Starred values were filed as active, the others as inactive; u = inconclusive; x = no result given.

SMILES	SKKanGAS inh	CSC inhib	HIF act	Beta cell apopt	T cruzi repl	PfHsp90 set2
O=C(Cn1cnc([N+](=O)[O-])n1)N/N=C/c1ccc(O)cc1O	10	80*	0	x	6	-10
Nc1ccccc1C#Cc1ccc([N+](=O)[O-])cc1	-2	26	4	0	5	-11
Cn1c(C(=O)NCc2cccnc2)cc2sc(Cl)cc21	1	-8	1	0	61*	13
O=C1N=C2N(CCN3CCCCC3)c3ccccc3N2/C1=C\c1ccc([N+](=O)[O-])s1	x	x	x	x	x	-25
N#CC(=C(O)COC(=O)CCCNC(=O)c1ccc(Cl)cc1)c1nc2ccccc2[nH]1	x	x	x	x	x	11
COc1cc(NS(=O)(=O)c2ccc(-c3ccc(=O)[nH]n3)o2)cc(OC)c1OC	1	-14	0	-2	-3	-3
CCn1c(O)c(/C=N/N=C/c2ccccc2)c2ccc(C3=NNC(=O)CC3)cc21	52*	x	-1	6	12	x
Cc1c(-c2ccccn2)c(=O)[nH]n1-c1ccc(F)cc1	-4	-4	-2	0	-5	-4
COc1ccc2[nH]cc(C(=O)CCl)c2c1	-18	39	4	-68	61*	-4
Cc1cccc(C)c1N(CC(=O)NC1CCCCC1)C(=O)c1csnn1	-4	52	0	1	2	-30
FC(F)(F)c1ccc(CSc2ccccn2)cc1	-2	-5	10.0*	-9	-17	-5
Cc1cc2nc(-c3ccc[nH]c3=O)[nH]c2cc1C	35	64	-1	78*	2	71
CCOc1ccc(C(=O)CCC(=O)N2CCN(c3ncccn3)CC2)cc1	-14	3	0	-2	2	-4
Nc1ccccc1C#CC(=O)c1ccccc1	-4	30	-2	91*	u	114*
CCOc1cc(N2CCOCC2)c(OCC)cc1NC(=O)[C@H](C)N1C(=O)C2CC=CCC2C1=O (stereo partly drawn)	-3	-7	0	0	9	x
O=C(NCc1cccnc1)c1sc2cc(Cl)ccc2c1Cl	-12	-4	1	-12	42	0
Cc1cc2nc(-c3ccc[nH]c3=O)n(Cc3ccc(F)cc3)c2cc1C	-2	-14	-2	5	6	17
O=C(C#Cc1cccc([N+](=O)[O-])c1)c1ccccc1	-8	39	2	39	51	137*
CCCCCCCCCC(=O)N/N=C(\C)c1cccnc1	-10	13	0	2	62*	-3
CCCCCCCC(=O)N/N=C(\C)c1ccc(N)cc1	2	19	3	2	-8	x
CN1CCN(c2c(F)cc3c(=O)c(C(=O)O)cn4c3c2SCC4)CC1	14	-14	0	-2	-16	-4
COc1ccc(Nc2nc(NCC3CCCO3)c3ccccc3n2)c(OC)c1 (stereo not drawn)	-9	-14	0	19	68*	5
Cc1ccc(NC(=O)CN(C)C(=O)c2cc(-c3ccccc3)nn2-c2ccccc2)cc1	x	x	x	x	x	-20
COC(=O)C(C)NC(=S)N1CCN(c2c(F)cc3c(=O)c(C(=O)O)cn(C4CC4)c3c2OC)CC1C (stereo not drawn)	95*	-9	0	-4	13	15
CCOC(=O)c1cn(C2CC2)c2c(F)c(F)c(F)cc2c1=O	-20	x	-1	-2	25	-20
SMILES	SKKanGAS inh	CSC inhib	HIF act	Beta cell apopt	T cruzi repl	PfHsp90 set2
CCCc1cc(=O)oc2cc(C)cc(OCC(=O)NCCCN3CCCC3=O)c12	1	-31	0	5	-20	-3
O=C(Cn1cnc([N+](=O)[O-])n1)N/N=C/c1cccc2ccccc12	1	0	0	2	52	2
CCOc1ccc(C(C(=O)NC2CCCCC2)N(CCOC)C(=O)c2snc(C(N)=O)c2N)cc1 (stereo not drawn)	-3	1	0	-4	2	22
CCOc1cc(N2CCOCC2)c(OCC)cc1NC(C)C(=O)N1CCC(C)CC1 (stereo not drawn)	-1	2	29*	6	43	-20
CNC(=S)N1CCN(c2c(F)cc3c(=O)c(C(=O)O)cn(C4CC4)c3c2OC)CC1C (stereo not drawn)	104*	-15	-1	7	-11	-33
c1ccc(Nc2nc(NCC3CCCO3)c3ccccc3n2)cc1 (stereo not drawn)	-6	10	0	31	93*	21
